# What was measured:
# MCF7 [1] = assay: Cytotoxicity against human MCF7 cells assessed as growth inhibition at 100 uM after 72 hrs by MTT assay; assay type: functional; details: MCF7, 72 h
# Method in brief: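 MCF-7 cells in RPMI 1640 with 10% fetal bovine serum, plated at 10⁴ cells/well. Compounds in DMSO diluted into medium at 0.1–100 and incubated 72 h at 37 °C, 5% CO₂. Doxorubicin served as positive control and 0.6% DMSO as negative control. MTT for 4 h; formazan dissolved in 2-propanol/DMSO/HCl (30:20:2); read at 570 nm. Inhibition percentage at the highest concentration.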
# Raji [2] = assay: Cytotoxicity against human Raji cells assessed as growth inhibition at 100 uM after 48 hrs by MTT assay; assay type: functional
# Method in brief: (§1)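 Jurkat and Raji cells in RPMI 1640 with 10% fetal bovine serum, plated at 10⁴ cells/well. Compounds in DMSO diluted into medium, tested at 0.1–100. Exposure 48 h at 37 °C, 5% CO₂. Doxorubicin positive control; 0.6% DMSO negative control. MTT added for a further 4 h; formazan dissolved in 2-propanol/DMSO/HCl (30:20:2); A570. Inhibition percentage taken at the top concentration.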
# Jurkat [3] = assay: Cytotoxicity against human Jurkat cells assessed as growth inhibition at 100 uM after 48 hrs by MTT assay; assay type: functional; method in brief: as §1
# Jurkat [4] = assay: Cytotoxicity against human Jurkat cells after 48 hrs by MTT assay; assay type: functional, cell-based
# Method in brief: (§2)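 Cells were grown in RPMI 1640 with 10% fetal bovine serum and plated at 10⁴ cells/well. Compounds were dissolved in DMSO, diluted in medium, and tested at 0.1, 1, 10, 25, 50, 75 and 100. Incubation was at 37 °C in 5% CO₂ for 48 h (Jurkat, Raji) or 72 h (MCF-7). Controls were doxorubicin (positive) and 0.6% DMSO (negative). MTT was added for a further 4 h, formazan was dissolved in 2-propanol/DMSO/HCl (30:20:2), and absorbance was read at 570 nm.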
# MCF7 [5] = assay: Cytotoxicity against human MCF7 cells after 72 hrs by MTT assay; assay type: functional, cell-based; details: MCF7, 72 h; method in brief: as §2
# Raji [6] = assay: Cytotoxicity against human Raji cells after 48 hrs by MTT assay; assay type: functional, cell-based; method in brief: as §2
SMILES,inhibition at 100 µM (MCF7 [1]) [%],inhibition at 100 µM (Raji [2]) [%],inhibition at 100 µM (Jurkat [3]) [%],IC50 (Jurkat [4]) [µM],IC50 (MCF7 [5]) [µM],IC50 (Raji [6]) [µM]
COc1cccc2c1C(=O)c1c(O)c3c(c(O)c1C2=O)C[C@@](O)(C(=O)CO)C[C@@H]3O[C@H]1C[C@H](N)[C@H](O)[C@H](C)O1 [DOXORUBICIN],65.5,66.7,82.3,,,
CCOP(=O)(OCC)C(Nc1ccc(Cc2ccc(NC(c3ccccc3)P(=O)(OCC)OCC)cc2)cc1)c1ccccc1 (stereo not given),13.9,6.41,28,,,
CCOP(=O)(OCC)C(Nc1ccc(S(=O)(=O)c2ccc(NC(c3ccc(O)c(OC)c3)P(=O)(OCC)OCC)cc2)cc1)c1ccc(O)c(OC)c1 (stereo not given),16.6,0,15.6,,,
CCOP(=O)(OCC)C(NCCc1c[nH]c2ccccc12)c1ccc(C(NCCc2c[nH]c3ccccc23)P(=O)(OCC)OCC)cc1 (stereo not given),54.2,64.8,68.4,24.3,67.5,45.2
CCOP(=O)(OCC)C(Nc1ccc(Cc2ccc(NC(c3cc(OC)c(OC)c(OC)c3)P(=O)(OCC)OCC)cc2)cc1)c1cc(OC)c(OC)c(OC)c1 (stereo not given),3.5,0,20.1,,,
CCOP(=O)(OCC)C(Nc1ccc(Oc2ccc(NC(c3ccccc3)P(=O)(OCC)OCC)cc2)cc1)c1ccccc1 (stereo not given),0,0,6.84,,,
CCOP(=O)(OCC)C(Nc1ccc(C(=O)c2ccc(NC(c3ccccc3)P(=O)(OCC)OCC)cc2)cc1)c1ccccc1 (stereo not given),10.2,0,15.8,,,
CCOP(=O)(OCC)C(Nc1nc2[nH]cnc2c(=O)[nH]1)c1ccc(C(Nc2nc3[nH]cnc3c(=O)[nH]2)P(=O)(OCC)OCC)cc1 (stereo not given),12.7,64.8,0,,,
CCOP(=O)(OCC)C(Nc1ccc(Cc2ccc(NC(c3ccc(N(C)C)cc3)P(=O)(OCC)OCC)cc2)cc1)c1ccc(N(C)C)cc1 (stereo not given),12.7,0.78,17.8,,,
CCOP(=O)(OCC)C(Nc1ccccc1)c1ccc(C(Nc2ccccc2)P(=O)(OCC)OCC)cc1 (stereo not given),25.4,27.2,36.8,,,
CCOP(=O)(OCC)C(Nc1ccc(Cc2ccc(NC(c3ccc([N+](=O)[O-])cc3)P(=O)(OCC)OCC)cc2)cc1)c1ccc([N+](=O)[O-])cc1 (stereo not given),12.2,0,10.7,,,
CCOP(=O)(OCC)C(Nc1ccc(Cc2ccc(NC(c3ccc(O)c(OC)c3)P(=O)(OCC)OCC)cc2)cc1)c1ccc(O)c(OC)c1 (stereo not given),29.1,56.2,40.1,,,58.6

# From ChEMBL document CHEMBL1155977, “Design and one-pot synthesis of alpha-aminophosphonates and bis(alpha-aminophosphonates) by iron(III) chloride and cytotoxic activity” (Eur J Med Chem, 2009)
